From PubChem BioAssay
Only some compounds are listed: those with a hit (about 2.9% of all), similar ones and a draw of the others.
TRPC4 act: opens the mouse TRPC4 cation channel | Q9QUQ5 | AID 2237 | B-score at 10 µM | HEK293 TRPC4beta/mu-opioid, Fluo4 calcium fluorescence; hits give high values | 310,000 tested, 0.49% active;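 active = B-score above 5 SD of library B-scores, and initial fluorescence ratio not above library mean plus 5 SD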;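 also: positive B-score marks a calcium rise read as TRPC4 activation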
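Incubation: 45 min room-temperature Fluo4 loading, 110 s read / System: HEK293 cells stably co-expressing mouse TRPC4beta and mu-opioid receptor / Signal: Fluo4 fluorescence, kinetic / Control set: buffer (low) and maximal DAMGO (high) / Measure: integrated baseline-normalised fluorescence ratio, converted to per-well B score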
TRPC4 PAM: allosteric potentiators of mouse TRPC4 channel. 310,000 tested, 0.42% active. B-score at 10 µM. Q9QUQ5. HEK293 TRPC4beta/mu-opioid, DAMGO EC20, Fluo-4 Ca2+ flux; hits give high values;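 active = B-score of calcium response area above 5 SD of library B-scores, with initial fluorescence ratio within 5 SD of library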;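 also: B-score of integrated fluorescence ratio over time as area under calcium response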
TRPC6 act: activates the mouse TRPC6 cation channel; Q61143; HEK293-TRPC6 membrane potential dye fluorescence; hits give high values; B-score at 10 µM; 310,000 tested, 0.13% active; AID 2550;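 active = B-score of the integrated fluorescence ratio above library mean plus 3 SD, and starting fluorescence ratio within library mean plus 5 SD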;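 also: higher score means more depolarization so channel activation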
Target sequence (Q61143 whole entry, looked up): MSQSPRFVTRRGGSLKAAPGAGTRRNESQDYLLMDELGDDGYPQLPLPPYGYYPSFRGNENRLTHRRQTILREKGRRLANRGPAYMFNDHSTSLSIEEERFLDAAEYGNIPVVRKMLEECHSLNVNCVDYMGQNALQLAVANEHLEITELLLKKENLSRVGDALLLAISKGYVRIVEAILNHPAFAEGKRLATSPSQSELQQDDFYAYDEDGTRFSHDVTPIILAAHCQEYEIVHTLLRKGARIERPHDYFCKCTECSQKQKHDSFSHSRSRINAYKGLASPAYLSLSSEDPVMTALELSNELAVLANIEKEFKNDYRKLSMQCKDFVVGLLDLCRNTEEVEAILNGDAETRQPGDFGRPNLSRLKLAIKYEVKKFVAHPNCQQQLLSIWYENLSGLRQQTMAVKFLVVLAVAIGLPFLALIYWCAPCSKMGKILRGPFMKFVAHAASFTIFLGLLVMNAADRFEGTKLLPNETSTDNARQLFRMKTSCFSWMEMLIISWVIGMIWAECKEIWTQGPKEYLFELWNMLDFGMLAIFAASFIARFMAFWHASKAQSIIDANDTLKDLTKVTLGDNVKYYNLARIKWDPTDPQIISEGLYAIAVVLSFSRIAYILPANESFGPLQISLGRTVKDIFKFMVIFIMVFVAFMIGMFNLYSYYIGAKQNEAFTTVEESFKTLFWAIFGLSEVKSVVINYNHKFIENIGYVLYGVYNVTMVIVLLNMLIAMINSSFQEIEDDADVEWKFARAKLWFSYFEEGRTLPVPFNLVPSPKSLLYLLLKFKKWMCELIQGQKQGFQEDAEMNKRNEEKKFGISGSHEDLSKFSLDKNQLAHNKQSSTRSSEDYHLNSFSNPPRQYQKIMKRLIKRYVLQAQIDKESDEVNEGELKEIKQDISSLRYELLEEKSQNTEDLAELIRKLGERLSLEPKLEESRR
TRPC6 inhibitor: inhibitors of mouse TRPC6 channel; Q61143; HEK293-TRPC6, membrane potential dye, ACh-evoked depolarization; hits give low values; B-score at 10 µM; 310,000 tested, 1.1% active; AID 2553;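 active = B-score under library mean minus 3 SD, initial fluorescence not abnormally high, positive integrated signal ratio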;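 also: B-score derived from integrated fluorescence ratio over the kinetic read; more negative B-score means stronger inhibition of depolarization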
TRPC4 inh: TRPC4 (mouse) channel inhibition | HEK293 TRPC4beta/mu-opioid, DAMGO-evoked Fluo4 calcium flux; hits give low values | B-score at 10 µM | 300,000 tested, 0.39% active | AID 2247;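 active = B-score over 3 SD under the library average, no early fluorescence shift, positive overall ratio signal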
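material = TRPC4beta/mu-opioid receptor HEK293 cell line | probe or stimulus = sequential submaximal and maximal DAMGO stimulation | compound dosing = one concentration per compound | measured by = Fluo4 Ca2+ flux fluorescence | evaluation = integrated fluorescence ratio relative to baseline, converted to per-well B score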
Kir21 block: Kir2.1 (mouse) channel inhibition | P35561 | HEK293-Kir2.1, FluxOR thallium flux fluorescence; hits give low values | B-score at 10 µM | 310,000 tested, 0.85% active | AID 1672;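 active = fluorescence ratio B-score at or below minus 3 SD of library scores, with starting-brightness B-score within 2 SD, cut at about -4.2 in these data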;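 also: channel flux triggered by added potassium and thallium sulfate stimulus; B-score of peak minus minimum fluorescence over baseline after thallium stimulus; more negative B-score means stronger Kir2.1 block with less thallium influx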
TRPC4 sel inh 2: second check of whether TRPC6 inhibitors also affect mouse TRPC4. shares compounds with TRPC6 inhibitor. HEK293 TRPC4/MOR, membrane potential dye fluorescence; channel activated by saturating DAMGO dose. inhibition, % at 10 µM. 920 tested, 42% active. AID 2776;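 active = compounds whose fluorescence signal differed from control wells by over 3 SD, either direction, in both duplicate plates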
TRPC4 spec: tests whether TRPC6 inhibitors also affect mouse TRPC4. shares compounds with TRPC6 inhibitor. HEK293 TRPC4/mu-opioid, membrane potential fluorescence. activity change, negative = inhibition, % at 10 µM. 920 tested, 61% active;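 active = rise or fall in signal beyond 3 SD of buffer-only wells in both replicate plates, either sign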;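 also: integrated kinetic ratio of fluorescence range over baseline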
HEK293 MPD ctr 2-1: second counter-screen for TRPC6 inhibitors: parental HEK293 cells; shares compounds with TRPC6 inhibitor; parental HEK293 membrane potential dye fluorescence; maximal acetylcholine challenge after compound addition; signal change vs control, % at 10 µM; 920 tested, 31% active; AID 2779;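 active = membrane potential signal moving either way by over 3 SD of the maximum-effect control, in both duplicate plates, meaning non-specific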
HEK293 MPD ctr-1: counter-screen for TRPC6 inhibitors: effect in parental HEK293 cells; membrane potential signal change, % at 10 µM; parental HEK293 membrane potential dye fluorescence; 920 tested, 60% active; shares compounds with TRPC6 inhibitor;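 active = membrane potential signal shifting up or down by more than 3 SD of buffer-only wells, on both duplicate plates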
HEK293 MPD ctr-2: counter-screen for TRPC6 modulators: effect in parental HEK293 cells; membrane potential dye fluorescence; 2,400 tested, 51% active; membrane potential signal change, % at 10 µM; AID 488924; shares compounds with TRPC6 inhibitor;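 active = membrane potential signal moves up or down beyond 5 SD from buffer-only wells, on both duplicate plates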
HEK293 MPD ctr 2-2: second check of TRPC6 modulator effects in parental HEK293 cells | shares compounds with TRPC6 inhibitor | membrane potential dye fluorescence; after compound, maximal acetylcholine stimulation | inhibition, % at 10 µM | 2,400 tested, 14% active | AID 488926;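 active = membrane potential signal drops by more than 5 SD from the mean control signal, in both duplicate plates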;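 also: plate controls were acetylcholine ECmax control wells for no effect and buffer only wells for full effect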
TRPC4/MOR mod: tests whether TRPC6 modulators also affect mouse TRPC4; shares compounds with TRPC6 inhibitor; HEK293 TRPC4/mu-opioid, membrane potential fluorescence; percent change from control (negative = decrease, positive = increase), % at 10 µM; 2,400 tested, 69% active; AID 488927;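 active = membrane potential signal moved up or down beyond 5 SD of buffer control wells, in both duplicate plates, actives on both sides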;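 also: plate controls were assay buffer wells for no effect and DAMGO maximal-effect wells for full effect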
TRPC4/MOR inh 2: mouse TRPC4 off-target activity of TRPC6 modulators, second screen. AID 488928. inhibition, % at 10 µM. HEK293 TRPC4/mu-opioid, membrane potential dye fluorescence; stimulated with maximal-effect DAMGO. shares compounds with TRPC6 inhibitor. 2,400 tested, 55% active;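 active = drop in membrane potential signal beyond 5 SD of the control wells in both duplicate plates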;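 also: TRPC4 counter screen for TRPC6 hits run under conditions tuned for TRPC6 not TRPC4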
TRPC6 block conf: confirmation of mouse TRPC6 inhibitors; shares compounds with TRPC6 inhibitor; HEK293-TRPC6, membrane potential dye, ACh-evoked depolarization; inhibition, % at 10 µM; 3,300 tested, 43% active; AID 488960;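 active = fluorescence ratio falls more than 5 SD below the full-stimulation control mean, in both duplicate runs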;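 also: integrated fluorescence ratio of peak minus minimum over baseline after agonist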
TRPC6 act conf: mouse TRPC6 activator confirmation; activation, % at 10 µM; HEK293-TRPC6 membrane potential dye fluorescence, FDSS; shares compounds with TRPC6 inhibitor; 2,800 tested, 11% active;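 active = ratio signal rise beyond 5 SD above unstimulated control wells' mean, seen in both duplicate runs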;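 also: plate controls were buffer EC0 wells for no effect and acetylcholine ECmax response for full effect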
An asterisk follows results filed as active; i = inactive; . = not tested or not shown.

SMILES | TRPC4 act | TRPC4 PAM | TRPC6 act | TRPC6 inhibitor | TRPC4 inh | Kir21 block | HEK293 MPD ctr-2 | HEK293 MPD ctr 2-2 | TRPC4/MOR mod | TRPC4/MOR inh 2 | TRPC6 block conf | TRPC6 act conf | others
COc1cccc(OCc2cc(/C=N/NC(=O)c3ccn[nH]3)ccc2OC)c1 | i | i | i | i | i | -0.17 | . | . | . | . | . | .
COc1ccc(OC)c(Nc2cc(C)nc3ccc(C)cc23)c1 | i | i | i | -7.48* | -6* | -1.54 | . | . | . | . | 66.9%* | i | TRPC4 sel inh 2=52.5%*;TRPC4 spec=-14.5%*;HEK293 MPD ctr 2-1=i;HEK293 MPD ctr-1=-239.0%*
CCn1c2c(c(=N)c3c1CCC3)CCCC2 | i | i | i | -5.31* | i | -1.04 | -283.5%* | i | -48.5%* | 31.0%* | i | i
Cc1ccc(Nc2c(-c3ccccc3O)nc3cnccn23)cc1 | i | i | i | -6.56* | i | 1.79 | i | i | -11.0%* | 67.5%* | i | i
CCNc1nc(N2CCCCC2)nc(-n2nnc(C(=O)OCC)c2C)n1 | i | i | 12.3* | i | i | 1.7 | i | i | 112.5%* | 80.5%* | i | 67.5%*
COc1ccc(CCC(C)NC2C3CC4CC(C3)CC2C4)cc1 (centres undefined) | i | i | i | -8.5* | i | -3.44 | . | . | . | . | 93.7%* | . | TRPC4 sel inh 2=65.5%*;TRPC4 spec=36.7%*;HEK293 MPD ctr 2-1=-12.5%*;HEK293 MPD ctr-1=20.9%*
O=C(Nc1ccc(F)c([N+](=O)[O-])c1)C(=O)c1c(O)[nH]c2ccccc12 | i | i | i | i | i | 0.3 | . | . | . | . | . | .
C[N+](C)(C)CC/C=C1/c2ccccc2CSc2ccccc21 | i | i | i | -5.53* | i | 0.19 | i | 72.0%* | i | i | 82.5%* | i
COC(=O)c1c(C(=O)NCc2ccccc2)ncn1CC(O)COc1ccccc1 (centres undefined) | i | i | i | i | i | -1.74 | . | . | . | . | . | .
CCOc1ccccc1Nc1cc(C)nc2ccc(C)cc12 | i | i | i | -7.7* | i | -3.16 | . | . | . | . | 61.5%* | i | TRPC4 sel inh 2=46.5%*;TRPC4 spec=-12.6%*;HEK293 MPD ctr 2-1=i;HEK293 MPD ctr-1=-209.0%*
O=C(CN1C(=O)c2ccccc2C1=O)NNC1=NS(=O)(=O)c2ccccc21 | i | i | i | i | i | -1.38 | . | . | . | . | . | .
Nc1nonc1C(=O)NCCN=Cc1cc(Cc2ccccc2)cc(Br)c1O | i | i | i | i | i | 0.32 | . | . | . | . | . | .
CC(C)(C)NC(=O)CN(C(=O)C1CSC(=O)C1)c1ccccc1F (centres undefined) | i | i | i | i | i | 0.3 | . | . | . | . | . | .
Cc1ccc(C#CC[N+]2(CC#Cc3ccc(C)cc3)CCCCC2)cc1 | i | i | i | -5.39* | i | -6.81* | 92.0%* | i | 17.0%* | i | 44.5%* | .
CN(C)CCN(Cc1ccco1)C(=O)c1oc2ccccc2c1NC(=O)COc1ccccc1 | i | i | i | -5.65* | i | -4.01 | 90.5%* | i | i | 85.0%* | 55.0%* | i
Cc1ccc(O)c(C2=Nc3ccccc3C2(C)C)c1 | i | i | i | i | i | -0.15 | . | . | . | . | . | .
O=C1NC(N2CCOCC2)=N/C1=C/c1ccc2c(c1)OCO2 | i | i | i | i | i | -2.53 | . | . | . | . | . | .
C(=C\c1ccccc1)/CNn1cnnc1 | i | i | i | i | i | 2.03 | . | . | . | . | . | .
CN(C)/C=C/C(=O)c1ccc(OCCN(C)c2ccccn2)cc1 | i | i | i | -6.72* | i | 0.3 | . | . | . | . | i | i | TRPC4 sel inh 2=46.0%*;TRPC4 spec=37.3%*;HEK293 MPD ctr 2-1=i;HEK293 MPD ctr-1=i
Cn1cnc([N+](=O)[O-])c1SCC(O)CN1CCCCC1 (centres undefined) | i | i | i | i | i | 1.43 | . | . | . | . | . | .
COCCNC(=O)C(C)N(c1ccc(Oc2ccccc2)cc1)S(C)(=O)=O (centres undefined) | i | i | i | i | i | 0.79 | . | . | . | . | . | .
CCc1c(C)c(C#N)c2nc3ccccc3n2c1NCCN(C)C | i | i | i | -9.47* | i | 0.17 | -85.0%* | 112.5%* | -18.0%* | 75.5%* | 77.5%* | i
O=C(c1ccccn1)N(c1ccccc1)C1(C(=O)NC2CCCCC2)CCCCC1 | i | i | i | i | i | -0.26 | . | . | . | . | . | .
CCC[N+](CC#Cc1ccccc1)(CCC)CC(=O)c1ccc(Cl)cc1 | i | i | i | -5.74* | i | -3.79 | 332.0%* | i | 77.0%* | 52.5%* | 67.5%* | .
COCCNC(=O)CCSc1nc(-c2ccc(OC)cc2)cc(C(F)(F)F)n1 | i | i | i | -5.62* | i | 0.04 | i | i | i | i | i | i
CCN1CCCC1CNC(=O)C1CCN(Cc2nc(-c3cccc(Br)c3)oc2C)CC1 (centres undefined) | i | i | i | -8.89* | i | -2.19 | . | . | . | . | i | i | TRPC4 sel inh 2=60.0%*;TRPC4 spec=-17.8%*;HEK293 MPD ctr 2-1=i;HEK293 MPD ctr-1=-240.0%*
CCOCCOC(=O)COC(=O)c1ccccc1NC(=O)c1ccccc1 | i | i | i | i | i | -1.8 | . | . | . | . | . | .
